“And” between values parts separate entries of the source, which are not always exact repeats. Equal values may be shown once.
Experiment: Antitumor activity against renal cell lines of the NCI60 panel
Assay type: functional, Homo sapiens
Outline: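 Run by NCI in the 60-cell-line panel (details in Supporting Information). Highest concentration 10^-4 M unless noted (one case 10-2.6 M). Values expressed as -log molar concentration giving 50% growth inhibition (pGI50), total cytostasis (pTGI) or 50% cell kill (pLC50); only values >4.00 reported; mean graph midpoint is the calculated panel mean.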

`N=C(N)N/N=C/c1c(-c2cc([N+](=O)[O-])c(Cl)cc2Cl)nc2n1CCS2` showed an LC50 of 5.25 µM.
With `Cc1sc2nc(-c3cc([N+](=O)[O-])c(Cl)cc3Cl)c(/C=N/NC(=N)N)n2c1C` the LC50 was 36.3 µM and 85.1 µM.
`Cc1csc2nc(-c3cc([N+](=O)[O-])c(Cl)cc3Cl)c(/C=N/N=C(N)N)n12` showed an LC50 of 64.6 µM.
In the case of `CCc1cn2c(/C=N/NC(=N)N)c(-c3cc([N+](=O)[O-])c(Cl)cc3Cl)nc2s1`, the LC50 is reported as 3.02 µM and 6.46 µM.
`Cc1sc2nc(-c3ccccn3)c(/C=N/NC(=N)N)n2c1C` showed an LC50 of 57.5 µM.
Molecule `Cc1cn2c(/C=N/NC(=N)N)c(-c3ccncc3)nc2s1` has an LC50 of 72.4 µM.
`N=C(N)N/N=C/c1c(-c2ccccn2)nc2sc(Cl)cn12` showed an LC50 of 28.8 µM.
`N=C(N)N/N=C/c1c(-c2cccnc2)nc2sc(Cl)cn12` gave an LC50 of 69.2 µM.
For `N=C(N)N/N=C/c1c(-c2cc([N+](=O)[O-])c(Cl)cc2Cl)nc2sccn12`, the LC50 was 4.47 µM and 24 µM.
With `N=C(N)N/N=C/c1c(-c2ccc(Cl)c([N+](=O)[O-])c2)nc2n1CCS2` the LC50 was 28.2 µM and 64.6 µM.
For `N=C(N)N/N=C/c1c(-c2ccncc2)nc2sc(Cl)cn12`, the LC50 was 15.8 µM and 44.7 µM.
For `CCCc1cn2c(/C=N/NC(=N)N)c(-c3cc([N+](=O)[O-])c(Cl)cc3Cl)nc2s1`, the LC50 was 5.37 µM.
With `Cc1cn2c(/C=N/NC(=N)N)c(-c3ccccn3)nc2s1` the LC50 was 19.5 µM and 53.7 µM.
With `Cc1cn2c(/C=N/NC(=N)N)c(-c3cccnc3)nc2s1` the LC50 was 27.5 µM and 61.7 µM.
Work on `N=C(N)N/N=C/c1c(-c2cc([N+](=O)[O-])c(Cl)cc2Cl)nc2sc(Cl)cn12` yielded an LC50 of 97.7 µM.
